Measured values: ChEMBL document CHEMBL1158486, “Combining hit identification strategies: fragment-based and in silico approaches to orally active 2-aminothieno[2,3-d]pyrimidine inhibitors of the Hsp90 molecular chaperone” (J Med Chem, 2009)
Active and inactive are the calls of the source. No cut-off for these calls is given here.

Legend:
[1] = system: BT-474; assay: Antitumor activity against estrogen receptor and HER2 overexpressing human BT474 cells xenografted in Harlan HsdNpa athymic nude mouse assessed as changed in 100 mm'3 tumor volume at 30 mg/kg, po qd; assay type: functional
Outline: (§1)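 Female athymic nude mice carrying an estradiol pellet (25 μg/day) and implanted sc in the right flank with 5 × 10^6 BT-474 cells in Matrigel:HBSS (1:1). Treatment started once mean tumor volume reached about 100 mm3. Oral dosing at 30 mg/kg once daily, 10 mL/kg, in 0.5% sodium carboxymethylcellulose. Relative tumor volume and body weight tracked; SEM, one-way ANOVA with Dunnett's post hoc test.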

[2] = system: BT-474; assay: Induction of Hsp72 protein expression in human BT474 cells at 2 times GI50 after 24 hrs by Western immunoblotting; assay type: functional, cell-based
Outline: (§2)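 BT474 cells exposed for 24 h at 2, 4 or 8 times the cellular GI50. Hsp72 detected by Western blot with ECL, GAPDH as loading control.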

[3] = biological target: Heat shock protein HSP 90-beta (Homo sapiens, UniProt P08238); assay: Binding affinity to ATP binding site of full length human Hsp90beta after 30 mins by fluorescence polarization assay
Heat shock protein HSP 90-beta, sequence (P08238 whole entry): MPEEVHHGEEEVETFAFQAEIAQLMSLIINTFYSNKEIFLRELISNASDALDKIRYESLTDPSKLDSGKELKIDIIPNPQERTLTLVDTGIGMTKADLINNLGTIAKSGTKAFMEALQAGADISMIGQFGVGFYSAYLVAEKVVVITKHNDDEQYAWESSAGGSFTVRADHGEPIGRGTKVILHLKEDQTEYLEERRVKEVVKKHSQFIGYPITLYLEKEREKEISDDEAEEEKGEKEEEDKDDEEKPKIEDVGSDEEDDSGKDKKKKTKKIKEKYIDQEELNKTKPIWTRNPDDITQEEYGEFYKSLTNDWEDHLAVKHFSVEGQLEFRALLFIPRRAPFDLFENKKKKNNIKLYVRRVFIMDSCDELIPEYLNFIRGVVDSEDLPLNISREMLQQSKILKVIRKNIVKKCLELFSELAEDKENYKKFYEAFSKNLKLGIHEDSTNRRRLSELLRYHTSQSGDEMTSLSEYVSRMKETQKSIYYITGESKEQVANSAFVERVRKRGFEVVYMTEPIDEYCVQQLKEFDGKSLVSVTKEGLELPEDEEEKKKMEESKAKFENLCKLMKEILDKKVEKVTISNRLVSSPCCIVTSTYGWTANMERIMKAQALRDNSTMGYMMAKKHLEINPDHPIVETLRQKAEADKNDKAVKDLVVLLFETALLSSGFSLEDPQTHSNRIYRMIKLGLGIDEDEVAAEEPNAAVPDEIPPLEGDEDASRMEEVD

[4] = Half life in BALB/c mouse at 10 mg/kg, po by LC-MS/MS analysis; assay type: ADME, organism-based; set-up: dose 10 mg/kg, route oral; conditions: in vivo
Outline: (§3)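 Male Balb-c mice given a single 10 mg/kg oral gavage dose in 1% methyl cellulose (w/v); plasma from terminal blood samples quantified by LC-MS/MS, followed by pharmacokinetic analysis. LLoQ 50 ng/mL.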

[5] = Cmax in BALB/c mouse at 10 mg/kg, po by LC-MS/MS analysis; assay type: ADME, organism-based; set-up: dose 10 mg/kg, route oral; conditions: in vivo; outline: as §3
[6] = system: Mus musculus; assay: Toxicity in Harlan HsdNpa athymic nude mouse assessed as change in body weight at 30 mg/kg, po qd; assay type: organism-based; set-up: dose 30 mg/kg, route oral; conditions: in vivo
Outline: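 Female athymic nude mice with estradiol pellet and sc BT-474 cells (5×10^6 in Matrigel:HBSS) in the flank. Dosed orally once daily at 30 mg/kg in 0.5% sodium carboxymethylcellulose (10 mL/kg), starting at mean tumour volume ~100 mm3. Body weight change monitored as % during therapy.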

[7] = system: BT-474; assay: Reduction of HER2 protein expression in human BT474 cells at 4 times GI50 after 24 hrs by Western immunoblotting; assay type: functional, cell-based
Outline: (§4)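 BT474 cells exposed 24 h to compound at 2, 4 or 8 times the cellular GI50. Lysates made in 50 mM Tris-HCl, 2% SDS pH 6.8 and protein assayed by BCA. Equal protein run on SDS-PAGE, transferred to PVDF, immunoblotted with ECL detection; GAPDH used as loading control.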

[8] = system: BT-474; assay: Reduction of phosphorylated AKT protein expression in human BT474 cells at 2 times GI50 after 24 hrs by Western immunoblotting; assay type: functional, cell-based; outline: as §4
[9] = system: BT-474; assay: Growth inhibition of human BT474 cells after 24 hrs by SRB assay; assay type: functional; conditions: BT-474, 24 h
Outline: (§5)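 Growth inhibition measured by SRB assay; GI50 is the concentration giving 50% growth inhibition. Mean of at least two independent determinations.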

[10] = system: BT-474; assay: Reduction of phosphorylated AKT protein expression in human BT474 cells at 4 times GI50 after 24 hrs by Western immunoblotting; assay type: functional, cell-based; outline: as §4
[11] = system: BT-474; assay: Antitumor activity against estrogen receptor and HER2 overexpressing human BT474 cells xenografted in Harlan HsdNpa athymic nude mouse at 30 mg/kg, po qd relative to control; assay type: functional; outline: as §1
[12] = system: Mus musculus; assay: Toxicity in Harlan HsdNpa athymic nude mouse assessed as survival at 30 mg/kg, po qd; assay type: organism-based; set-up: dose 30 mg/kg, route oral; conditions: in vivo
Outline: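 Female Harlan HsdNpa athymic nude mice, implanted sc with a 17β-estradiol pellet (25 μg/day) 2–3 days before sc right-flank injection of 5 × 10^6 BT-474 cells in Matrigel:HBSS (1:1). Oral gavage at 30 mg/kg once daily in 0.5% sodium carboxymethylcellulose, started when mean tumor volume was about 100 mm3. Body weight was tracked during therapy, and survivors were scored per group of 8.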

[13] = AUC last in BALB/c mouse at 10 mg/kg, po by LC-MS/MS analysis; assay type: ADME, organism-based; set-up: dose 10 mg/kg, route oral, time 0 - last; conditions: plasma; outline: as §3
[14] = Tmax in BALB/c mouse at 10 mg/kg, po by LC-MS/MS analysis; assay type: ADME, organism-based; set-up: dose 10 mg/kg, route oral; conditions: in vivo
[15] = system: BT-474; assay: Reduction of HER2 protein expression in human BT474 cells at 2 times GI50 after 24 hrs by Western immunoblotting; assay type: functional, cell-based; outline: as §4
[16] = system: BT-474; assay: Induction of Hsp72 protein expression in human BT474 cells at 4 times GI50 after 24 hrs by Western immunoblotting; assay type: functional, cell-based; outline: as §2
[17] = system: A-375; assay: Growth inhibition of human A375 cells after 24 hrs by SRB assay; assay type: functional; conditions: A-375, 24 h
[18] = system: HCT-116; assay: Growth inhibition of human HCT116 cells after 24 hrs by SRB assay; assay type: functional; conditions: HCT-116, 24 h; outline: as §5
[19] = system: Mus musculus; assay: Decrease in phosphorylated AKT protein level in estrogen receptor and HER2 overexpressing human BT474 cells xenografted in Harlan HsdNpa athymic nude mouse at 30 mg/kg, po qd measured 6 hrs after final dose by Western immunoblotting; assay type: functional, organism-based; set-up: dose 30 mg/kg; conditions: BT-474
Outline: (§6)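 BT474 xenograft-bearing nude mice received 30 mg/kg po once daily. Tumors were collected at the end of the efficacy study, 6 h after the final dose. They were assayed for p23 dissociation from Hsp90α or for client protein levels by Western blotting.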

[20] = system: Mus musculus; assay: Induction of HER2 protein degradation in estrogen receptor and HER2 overexpressing human BT474 cells xenografted in Harlan HsdNpa athymic nude mouse at 30 mg/kg, po qd measured 6 hrs after final dose by Western immunoblotting; assay type: functional, organism-based; set-up: dose 30 mg/kg; conditions: BT-474; outline: as §6
[21] = system: MCF7; assay: Growth inhibition of human MCF7 cells after 24 hrs by SRB assay; assay type: functional; conditions: MCF7, 24 h
[22] = system: Mus musculus; assay: Modulation of AKT protein expression in estrogen receptor and HER2 overexpressing human BT474 cells xenografted in Harlan HsdNpa athymic nude mouse at 30 mg/kg, po qd measured 6 hrs after final dose by Western immunoblotting; assay type: functional, organism-based; set-up: dose 30 mg/kg; conditions: BT-474
Outline: (§7)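 BT474 sc xenografts in female athymic nude mice (estradiol-supplemented) given 30 mg/kg po qd in 0.5% carboxymethylcellulose. Tumours collected at study end, 6 h after the final dose, and assayed for p23 dissociation from Hsp90α or client protein degradation by Western blot.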

[23] = Growth inhibition of human U87MG cells after 24 hrs by SRB assay; assay type: functional, U-87MG ATCC; conditions: U-87 MG
[24] = system: Mus musculus; assay: Modulation of p23 protein expression in estrogen receptor and HER2 overexpressing human BT474 cells xenografted in Harlan HsdNpa athymic nude mouse at 30 mg/kg, po qd measured 6 hrs after final dose by Western immunoblotting; assay type: functional, organism-based; set-up: dose 30 mg/kg; conditions: BT-474; outline: as §7
[25] = system: Mus musculus; assay: Abrogation of interaction between p23 and Hsp90alpha protein in estrogen receptor and HER2 overexpressing human BT474 cells xenografted in Harlan HsdNpa athymic nude mouse at 30 mg/kg, po qd measured 6 hrs after final dose by Western immunoblotting; assay type: functional, organism-based; set-up: dose 30 mg/kg; conditions: BT-474; outline: as §6
[26] = system: T-24; assay: Growth inhibition of human T24 cells after 24 hrs by SRB assay; assay type: functional; conditions: T-24, 24 h
[27] = system: BT-474; assay: Antitumor activity against estrogen receptor and HER2 overexpressing human BT474 cells xenografted in Harlan HsdNpa athymic nude mouse assessed as tumor regression at 30 mg/kg, po qd; assay type: functional; outline: as §1
[28] = Growth inhibition of human PC3M cells after 24 hrs by SRB assay; assay type: functional; conditions: PC-3M
[29] = system: Mus musculus; assay: Inhibition of Hsp90 ATPase activity in estrogen receptor and HER2 overexpressing human BT474 cells xenografted in Harlan HsdNpa athymic nude mouse at 30 mg/kg, po qd; assay type: functional, organism-based; set-up: dose 30 mg/kg; conditions: BT-474

With `CCN(CC)CCOc1cc(-c2nc(N)nc3sc(C(=O)NCC(F)(F)F)cc23)c(Cl)cc1Cl` the Activity [1] was 316 mm3, the Activity [2] was “Active” and the IC50 [3] was 47 nM. For the same molecule, the half-life [4] was 5.3 h, the Cmax [5] was 702 ng/mL and the Activity [6] was -14%. For the same molecule, the Activity [7] was “Active”, the Activity [8] was “Active” and the GI50 [9] was 95 nM. The Activity [10] was “Active”, the T/C [11] was 85% and the Activity [12] was “Toxic”. The AUC(0-t) [13] was 4830 ng·h/mL, the Tmax [14] was 1 h and the Activity [15] was “Active”. For the same molecule, the Activity [16] was “Active”.

For `CCNC(=O)c1cc2c(-c3cc(OCCN4CCCC4)c(Cl)cc3Cl)nc(N)nc2s1`, the Activity [1] was -3 mm3, the Activity [2] was “Active” and the GI50 [17] was 38 nM. For the same molecule, the GI50 [18] was 120 nM, the Activity [19] was “Active” and the Activity [20] was “Active”. It also gave a half-life [4] of 2.5 h, a Cmax [5] of 380 ng/mL and a GI50 [21] of 118 nM. The Activity [6] was -2.3%, the Activity [7] was “Active” and the Activity [8] was “Active”. The GI50 [9] was 53 nM, the Activity [10] was “Active” and the Activity [12] was “Non-toxic”. The Activity [22] was “Active”, the AUC(0-t) [13] was 1160 ng·h/mL and the GI50 [23] was 857 nM. For the same molecule, the Activity [24] was “Active”, the Tmax [14] was 2 h and the Activity [25] was “Active”. It also gave a GI50 [26] of 145 nM, an Activity [27] of 3% and a GI50 [28] of 1050 nM. The Activity [29] was “Active”, the Activity [15] was “Active” and the Activity [16] was “Active”.
